Results on 39 compounds are retold here after ChEMBL document CHEMBL4513216, “Probing the Open Global Health Chemical Diversity Library for Multistage-Active Starting Points for Next-Generation Antimalarials” (ACS Infect Dis, 2020).

The structures appear in SMILES notation.

The nature of the data set: Toxicity liver stage against HepG2, at 10uM. Type of data set: cell-based. Also on record: test concentration 10 uM, cell line HepG2-A16-CD81EGFP. To be noted: human, HepG2-A16-CD81EGFP cells; read-out: INHIBITION
A digest of the protocol:
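Uninfected HepG2-A16-CD81EGFP cells, 3 × 10^3 per well, 1536-well, plated on prespotted compound at 10 μM final, parasite-free screening media added to match infected plates; puromycin 10 μM positive, DMSO 0.5% negative; run in parallel with 48 h PbLuc assay at 37 °C, 5% CO2; viability by CellTiter-Glo luminescence, normalized to controls.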
On to `COc1ccc(CNc2c(N3CCN(C)CC3)c(=O)c2=O)cc1`, for which the cytotoxicity at 10 µM came to 2.4%.
Under `O=C(c1ccc[nH]1)N1CCO[C@H]2CC(COCc3ccccn3)C[C@@H]21` (some centres undefined) stands 0.718%.
Regarding `Cc1ccc(CN2CC[C@@H](N(C)C(C)C)[C@@H]2Cc2ccccc2)o1`, the cytotoxicity at 10 µM was -3.52%.
Regarding `CCOC1Sc2nnc(C)n2N=C1c1ccc(Cl)cc1` (centres undefined), the cytotoxicity at 10 µM stood at 11.3%.
Regarding `CCc1nn(-c2cc(Oc3ccccc3)nc(C)n2)c(N)c1C#N`, the cytotoxicity at 10 µM worked out at 3.62%.
For `Cc1noc([C@H]2C[C@H]3OCC[C@H]3N(S(=O)(=O)C3CC3)C2)n1`, the cytotoxicity at 10 µM was -10.5%.
On to `CCS(=O)(=O)N1CCC(c2nc3ccc(-c4ccccc4)cn3n2)CC1`, for which the cytotoxicity at 10 µM was -7.41%.
Consider `Cc1cc(C)n(Cc2cccc(C(=O)NCCN3CCOCC3)c2)n1`, for which the cytotoxicity at 10 µM is -12.8%.
For `Cc1cccc(CN2CCOCC2c2[nH]ncc2C)n1` (centres undefined), the cytotoxicity at 10 µM came out at 6.91%.
The value for `CS(=O)(=O)CCCN1CCSCC1c1ccc(Cl)cc1` (centres undefined) was -14.5%.
The value for `CC(C)CNC(=O)C(C)N1CCN(C2CCN(C(C)C)CC2)CC1` (centres undefined) was -7.09%; that for `Cc1cc(C)n(-c2cncc(NCCNC(=O)c3cccnc3)n2)n1` was 7.45%.
As for `CC1CN(C(=O)Nc2ccc(Cl)c(C(=O)NC3CC3)c2)CC(C)(C)O1` (centres undefined), the cytotoxicity at 10 µM came to 6.5%.
In the case of `O=S(=O)(Cc1ccccc1)NCCc1nnc2n1CCC2`, the cytotoxicity at 10 µM worked out at 14.5%.
Regarding `CN(C)C(=O)CCCS(=O)(=O)Cc1cc(Cl)c2c(c1)OCCO2`, the cytotoxicity at 10 µM stood at 2.47%.
Regarding `COc1ccc(CN(CCC#N)CCN2CCOCC2)c(OC)c1`, the cytotoxicity at 10 µM is -1.39%.
As for `C[S+]([O-])c1nncn1CC(=O)c1ccc2c(c1)CCO2` (centres undefined), the cytotoxicity at 10 µM is -2.85%.
Regarding `CCNc1ncc(C(=O)NCc2ccc3nsnc3c2)cn1`, the cytotoxicity at 10 µM worked out at 2.34%.
As for `Cc1ccsc1CN(Cc1ncccc1C(=O)O)C1CC1`, the cytotoxicity at 10 µM was -5.8%.
As for `COCCC1CCCCN1Cc1nc(C2CC2)no1` (centres undefined), the cytotoxicity at 10 µM came to 8.53%.
Consider `CC(C)[C@H]1CN(S(C)(=O)=O)C[C@@H]1NC(=O)c1ccnc(N)c1`, for which the cytotoxicity at 10 µM is 8%.
`CCOc1ccc(OCc2nccc(-c3cc(C(=O)O)ccn3)n2)cc1`: the cytotoxicity at 10 µM was -11.8%.
The value for `O[C@@H]1CN(CC2=Cc3cc(Cl)ccc3OC2)CC[C@H]1N1CCCCCC1` was 1.9%; that for `COc1cc2c(cc1-c1nc3c(cnn3C(C)C(C)C)[nH]1)OCO2` (centres undefined) was 8.61%.
As for `COc1ccc(C(C(=O)O)N2CCCN(C3CCCC3)CC2)cc1OC` (centres undefined), the cytotoxicity at 10 µM amounted to 7.44%.
Under `CCC(C)NC(=O)CCc1ccc(OCC(F)(F)F)c(OC)c1` (centres undefined) stands -3.27%.
As to `OCCn1nccc1C1CCN(CCOc2cccc(F)c2)CC1`, the cytotoxicity at 10 µM was -10.8%.
Under `CCc1cnc(CN(C(C)=O)C2CCN(CCN3CCCCC3)C2)o1` (centres undefined) stands -3.63%.
In the case of `CN(Cc1noc(C2CC2)n1)C1CCN(CC(=O)N2CCOCC2)C1` (centres undefined), the cytotoxicity at 10 µM is -5.25%.
Under `CCc1nc(C2CCCN2CCCS(N)(=O)=O)no1` (centres undefined) stands -6.66%; under `Cc1cc(NC(=O)CCN2CCCC2Cn2cccn2)no1` (centres undefined), -5.09%.
On to `CC(NC(=O)Cn1cc(-c2ccccc2)cn1)C1CC1` (centres undefined), for which the cytotoxicity at 10 µM turned out to be 1.36%.
On to `Cc1noc(CN2CCOC(CN(C)C)C2)n1` (centres undefined), for which the cytotoxicity at 10 µM is -6.61%.
The value for `CN(c1ccc(F)c(F)c1)S(=O)(=O)c1cc(C(=O)O)cs1` was -4.89%.
Under `COc1ccc(C(C)NC(=O)Cn2ccc(=O)n(C)c2=O)cc1OC` (centres undefined) stands -9.09%; under `CCn1cnnc1C1CCN(C(=O)COCCc2ccccc2)CC1`, 0.602%; under `CN(Cc1ccco1)Cc1cnc2n1CCN(S(C)(=O)=O)CC2`, -2.75%.
For the compound `Cc1ccc(CN2CCC3(CC2)C(=O)N(C)c2ccccc23)s1`, the cytotoxicity at 10 µM was -5.68%.
In the case of `CC(C)NC(=O)[C@@H]1CC[C@@H]2[C@@H](CCN2Cc2ccc3ccccc3n2)O1`, the cytotoxicity at 10 µM was determined as 3.98%.
